Consider 93 compounds from PubChem BioAssay AID638 (SRMLSC, 2007).

Screen size: about 1,300 compounds; about 65 (5%) were called active. Only a sample is shown. Entries with a potency or affinity are not part of this list. A number with no mark means an inactive call.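 Rule for the calls: active = growth inhibition reaching a set limit at one or more tested doses; inactive = the rest.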

The nature of the assay: growth inhibition of wild-type E. coli, dose response, BW25113 wild type, OD615 (AID 638). To be noted: at 100 µM (top of the series) unless noted. In outline: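 assay system = wild-type Escherichia coli strain BW25113 growth | medium = Kanamycin-supplemented LB broth | measured by = optical density (absorbance) at 615 nm | timing = bacterial exposure to compound 20 h at 37 °C | doses = compound concentration series | measure = IC50 from 4-parameter logistic, bounds fixed 0–100% | controls = chloramphenicol 30 µM control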
Turning to `CCc1ccc2[nH]c(=O)c(C(c3nnnn3CCOC)N3CCN(c4ccc(F)cc4)CC3)cc2c1` (stereo not drawn), the growth inhibition was -0.14%.
Regarding `COc1ccc(OC)c(S(=O)(=O)N2CCN(c3c(C)cccc3C)CC2)c1`, the growth inhibition is -10%.
Consider `O=C(Cn1c2c(c(-c3ccccc3)cc1=O)CCCC2)N1CCCCCC1`, for which the growth inhibition was 3.36%.
As to `O=C(NCc1ccco1)C(c1cccs1)N(C(=O)C1COc2ccccc2O1)c1cccc(O)c1` (stereo not drawn), the growth inhibition is 1.03%.
As for `CCCc1nc(SCC(=O)N2CCC(Cc3ccccc3)CC2)c2c(=O)n(C)c(=O)n(C)c2n1`, the growth inhibition was -7.24%.
`c1ccc(-n2nnnc2Oc2cccc3cccnc23)cc1`: the growth inhibition was 2.63%.
With `Cc1ccc(-n2c(=O)[nH]cc(C(=O)Nc3ccc4c(c3)OCCO4)c2=O)cc1C`, the growth inhibition was -5.27%.
For the compound `O=C1CC(c2ccco2)CC2=C1C1c3ccccc3C(=O)N1c1ccccc1N2` (stereo not drawn), the growth inhibition was -3.27%.
As for `COC(=O)c1c(NC(=O)CCc2ccc(C)o2)sc(C)c1C`, the growth inhibition is 3.59%.
With `CCOC(=O)N1CCN(C(=O)COc2ccc(S(=O)(=O)Nc3ccc(OCC)cc3)cc2)CC1` the figure was 3.01%; with `CCn1c(C(=O)N2CCC(Cc3ccccc3)CC2)cc2sccc21`, -18.6%.
Consider `CCCN(CCC)C(=O)CSc1nc2ccccc2c(=O)n1C1CCCC1`, for which the growth inhibition was -6.85%.
The result for `Cc1onc(-c2c(F)cccc2Cl)c1C(=O)Nc1nc2c(s1)CCCC2` reads -5.05%; that for `Cc1ccc(-c2nnc3sc(CCc4ccccc4)nn23)cc1`, 9.95%; that for `CCn1cc(C(=O)O)c(=O)c2cc(OC)ccc21`, 19.6%.
For the compound `CCSc1nnc(NC(=O)c2nc(-c3ccccc3)n(-c3ccccc3)n2)s1`, the growth inhibition is -4.83%.
Consider `CCOc1ccccc1N1CCN(C(=O)Nc2ccc(F)c(Cl)c2)CC1`, for which the growth inhibition was -9.1%.
The result for `O=C(Nc1nc2n(n1)C(c1ccc(Cl)cc1)CC(c1ccc(Cl)cc1)N2)c1ccco1` (stereo not drawn) reads 13% (active); that for `COC(=O)c1ccsc1NC(=O)CN1CCN(c2ccc(F)cc2)CC1`, -9.19%.
In the case of `COCc1cc(C)nc2sc3c(=O)oc(C)nc3c12`, the growth inhibition was 10.4%.
On to `CCc1nc(N2CCCCC2)c2oc3ccccc3c2n1`, for which the growth inhibition is -1.03%.
With `CCn1cc(C(=O)O)c(=O)c2cnc(N3CCN(C(=O)Nc4ccccc4)CC3)nc21` the figure was 5.93%.
Take `Cc1cc(N2CCC(C)CC2)nc(-n2nc(C)cc2C)n1`: the growth inhibition is -4.79%.
Consider `Fc1ccc(-n2c(Cc3ccccc3)nnc2SCc2nc(-c3cccs3)no2)cc1`, for which the growth inhibition is -13.2%.
For the compound `COc1ccc2nc(SCC(=O)N(C)C3CCCCC3)c(C#N)cc2c1`, the growth inhibition is -2.36%.
With `CCOc1ccc(S(=O)(=O)Nc2cccc(Cl)c2)cc1`, the growth inhibition was 20% (active).
In the case of `C=C(C)Cn1c(N2CCC(Cc3ccccc3)CC2)nc2c1c(=O)[nH]c(=O)n2C`, the growth inhibition was -2.32%.
The result for `Cc1cc2n(n1)C(c1ccc3c(c1)OCO3)Nc1c(C)cccc1-2` (stereo not drawn) reads -5.6%.
For the compound `CCOc1ccccc1N1CCN(Cc2ccc(Br)s2)CC1`, the growth inhibition is -0.45%.
Turning to `N=c1c2c(-c3ccccc3)c(-c3ccccc3)n(Cc3ccco3)c2ncn1Cc1ccco1`, the growth inhibition is 8.39%.
`CCCCCn1c(N2CCC(Cc3ccccc3)CC2)nc2c1c(=O)[nH]c(=O)n2C`: the growth inhibition was -11.3%.
With `CC(=Nc1ccc(O)cc1)c1sc2ccccc2c1O` the figure was -1.71%.
Take `O=C(Nc1ccc(Cl)cc1)N(Cc1cccs1)Cc1cccs1`: the growth inhibition is -8.41%.
Consider `C=CCn1c(SCC(O)Cn2c3ccccc3c3ccccc32)nnc1-c1ccco1` (stereo not drawn), for which the growth inhibition is -9.43%.
The result for `Cc1ccc(C)c(Cn2c(CN(C)Cc3ccccc3)nc3c2c(=O)n(C)c(=O)n3C)c1` reads -10%; that for `Cc1nc2c(C(=O)NCCC3=CCCCC3)c[nH]n2c(=O)c1Cl`, 5.42%; that for `COC(=O)c1ccccc1NC(=O)N1c2ccccc2CC1C` (stereo not drawn), 3.49%.
Regarding `CCC(CC)c1nnc(NC(=O)c2c(-c3ccccc3)noc2C)s1`, the growth inhibition was 9.3%.
With `N#Cc1nc(Cc2ccccc2)oc1NCc1ccccc1Cl` the figure was 14.5%.
For `c1ccc(-c2nc(CSc3nnc(-c4cccs4)o3)cs2)cc1`, the growth inhibition was -5.14%.
Turning to `O=C(CS(=O)(=O)c1ccccc1)Nc1nc(-c2ccccc2)cs1`, the growth inhibition is 7.34%.
The result for `CCn1c(=O)c(C(=O)Nn2c(C)nc3ccccc3c2=O)c(O)c2ccccc21` reads 2.63%; that for `CCn1c(Cn2nnc(-c3ccccc3)n2)nnc1SCc1ccc(Cl)c(Cl)c1`, -0.33%.
Take `Cc1nc2c(C(=O)NCc3ccc4c(c3)OCO4)c[nH]n2c(=O)c1Cc1ccccc1F`: the growth inhibition is 0.77%.
In the case of `Nc1nc(CN2CCN(c3cccc(Cl)c3)CC2)nc(N2CCCc3ccccc32)n1`, the growth inhibition was 4.24%.
Consider `CCCn1c(CNc2ccc(Br)cc2)nc2ccccc21`, for which the growth inhibition was 7.8%.
Consider `Cc1cccnc1NC(=O)c1c(O)c2cccc3c2n(c1=O)CCC3`, for which the growth inhibition was 0.91%.
With `Cc1ccc(OCc2nc(C#N)c(N3CCN(Cc4ccccc4)CC3)o2)cc1`, the growth inhibition was -9.19%.
`Cc1cc(-c2ccco2)c(C#N)c2nc3ccccc3n12`: the growth inhibition is -4.65%.
The result for `O=C(Nc1nnc(-c2ccc(Cl)cc2)o1)c1ccccc1Br` reads 5.98% [at 50 µM]; that for `C=CCOC(=O)C(C#N)c1nc2ccccc2nc1N1CCCC1` (stereo not drawn), -1.85%.
Turning to `CCOC(=O)N1CCN(c2nc(N(c3ccccc3)c3ccccc3)nc(-n3ccnc3)n2)CC1`, the growth inhibition is -3.06%.
Turning to `Cc1ccc(C2c3c(-c4ccccc4O)n[nH]c3C(=O)N2Cc2ccncc2)cc1` (stereo not drawn), the growth inhibition was -4.25%.
For `O=C(Nc1ccc(N2CCN(C(=O)c3ccco3)CC2)c(Cl)c1)c1cccs1`, the growth inhibition was -1.45%.
Take `O=C(Nc1ccc2c(c1)CCC2)C1COc2ccccc2O1` (stereo not drawn): the growth inhibition is 7.62%.
As for `CCc1cc2c3c(c(=O)oc2cc1O)CCCC3`, the growth inhibition is -5.58%.
Turning to `COc1ccc(S(=O)(=O)Nc2ccc(S(=O)(=O)N3CCCCC3)cc2)cc1`, the growth inhibition is -5.18%.
With `C(=C\c1ccccc1)/CN1CCN(c2ncnc3c2oc2ccccc23)CC1` the figure was -1.65%; with `COc1ccc(-c2nnc(SCc3cc(C)cc(C)c3)o2)cc1`, -1.05%.
The result for `COC(=O)c1c(NC(=O)Cc2cccs2)sc2c1CCCC2` reads 2.67%.
For `N#Cc1cn(CCOc2ccccc2F)c2ccccc12`, the growth inhibition is -0.93%.
Turning to `C=C(C)COc1ccc(-c2n[nH]c(C)c2-c2ccccc2OC)c(O)c1`, the growth inhibition was 8.4%.
Consider `CC1CCCCC1n1c(=S)[nH]c2ccccc2c1=O` (stereo not drawn), for which the growth inhibition is -0.57%.
The result for `CC1CCN(c2nc3ccccc3nc2C(C#N)S(=O)(=O)c2ccccc2)CC1` (stereo not drawn) reads -11.4%.
With `CC(C)COC(=O)NCCOC(=O)Nc1cccc(Cl)c1`, the growth inhibition is 18.9%.
As for `CCOC(=O)c1ccccc1NC(=O)C(C)Oc1ccccc1` (stereo not drawn), the growth inhibition was -0.25%.
In the case of `CCOc1ccc2[nH]c3c(N4CCN(c5ccccn5)CC4)ncnc3c2c1`, the growth inhibition is -8.17%.
`CCN(CC)c1ccc(C(=O)Nc2cccc(F)c2)cc1`: the growth inhibition was 0.51%.
`O=C(NC1CCCC1)c1sc(=S)n2c1[nH]c(=O)c1ccccc12`: the growth inhibition was -2.92%.
As for `Cc1onc(-c2ccccc2)c1C(=O)OCC(=O)c1ccccc1`, the growth inhibition was 1.87%.
`CC(C)OCCCNc1ncnc2c1[nH]c1ccc(F)cc12`: the growth inhibition is 9.62%.
`Cc1ccc(-c2csc3ncnc(Sc4nnc(CN5CCCCCC5=O)o4)c23)cc1`: the growth inhibition is 5.4%.
Consider `CCOC(=O)C1CCCN(c2ncnc3c2cnn3-c2ccc(Cl)cc2)C1` (stereo not drawn), for which the growth inhibition is -11.7%.
On to `O=C(COc1ccc2ccccc2c1Br)N1CCN(c2ccccn2)CC1`, for which the growth inhibition is -12.5%.
The result for `c1csc(-c2nc3nc4ccccc4nc3n2Cc2ccc3c(c2)OCO3)c1` reads -7.29%.
As for `Cc1ccc(C)n1-n1cnc2sc(-c3ccccc3)cc2c1=O`, the growth inhibition was -14.3%.
Consider `COc1nc(N(c2ccccc2)c2ccccc2)nc(-n2ccnc2)n1`, for which the growth inhibition is 12.7%.
Take `CN(C)c1ccc(/C=N/n2ncc3ccccc32)cc1`: the growth inhibition is -3.99%.
As to `COc1ccc(C2CC(c3ccccc3)n3nc(NC(=O)c4cccs4)nc3N2)cc1` (stereo not drawn), the growth inhibition was 3.83%.
Consider `CCOc1ccc(NS(=O)(=O)c2ccc(SC)cc2)cc1`, for which the growth inhibition was 11.9%.
Take `CC1=CCC(COC(=O)Nc2ccccc2)CC1` (stereo not drawn): the growth inhibition is 10.3%.
With `COc1ccc(C)cc1NC(=O)CSc1nnc(COc2ccccc2)n1Cc1ccco1` the figure was 0.64%.
Consider `CCSc1nnc(NC(=O)CSc2nccn2-c2cccc(C)c2C)s1`, for which the growth inhibition was 2.99%.
Turning to `CCCCOC(=O)Nc1ccc(C(=O)OCCC)cc1`, the growth inhibition was 6.71%.
With `O=C(CN1CCN(S(=O)(=O)c2ccc(F)cc2)CC1)Nc1ccc(Cl)c(C(F)(F)F)c1`, the growth inhibition is 1.58%.
`Cc1ccc(Cl)cc1N1CCN(C(=O)c2ccc(NS(=O)(=O)c3c(C)noc3C)cc2)CC1`: the growth inhibition is -7.75%.
On to `Brc1cc(Br)c2ncnc(N3CCCCC3)c2c1`, for which the growth inhibition is 7.11%.
`CCC(Oc1ccccc1)C(=O)Nc1ccc(-c2nnc(-c3ccco3)o2)cc1` (stereo not drawn): the growth inhibition is -9.73%.
Turning to `CC(C)(C)N1C(=O)Cc2c1nc(N)c1c(N)nc(N3CCCCC3CO)c(C#N)c21` (stereo not drawn), the growth inhibition was -2.72%.
Regarding `CCCOc1ccc2oc(=O)c3c(c2c1)CCCN3C(=O)CN1CCc2ccccc2C1`, the growth inhibition is 0.92%.
Turning to `COc1ccc(CNC(=O)c2cc(-c3ccccc3OC)on2)cc1`, the growth inhibition was 10.6%.
With `CCOC(=O)c1cc2sccc2n1Cc1ccc(C#N)cc1`, the growth inhibition is -10.3%.
As to `COc1ccccc1N1CCN(C(=O)COc2ccc(C)cc2Br)CC1`, the growth inhibition is 12.1%.
